The source made the active and inactive calls. The rule behind the calls is not given here.
Experiments:
NAMALVA [1] = test: Antiproliferative activity against human NAMALWA cells after 72 hrs by CCK8 assay; assay type: functional, cell-based
In short: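 Cells seeded 3,000/well in RPMI-1640 with 10% FBS at 37 °C, 5% CO2, for 4 h, then exposed to compound for 72 h. Concentrations 1.25 to 40 µM, each in five replicates. Cell number set to give an absorbance of 0.5–1.2 at 450 nm. CCK-8 read-out at 450 nm; IC50 fitted by curve fitting; values are the mean of at least three separate experiments.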

Ramos = test: Antiproliferative activity against human Ramos cells after 72 hrs by CCK8 assay; assay type: functional, cell-based
[2] = target: T1, Tyrosine-protein kinase JAK3 (Homo sapiens, UniProt P52333); test: Inhibition of recombinant human N-terminal GST-tagged JAK3 (781-end residues) expressed in baculovirus infected Sf9 cells using poly (4:1 Glu, Tyr) peptide as substrate after 60 mins by ADP-Glo assay
T1 sequence (P52333 whole entry): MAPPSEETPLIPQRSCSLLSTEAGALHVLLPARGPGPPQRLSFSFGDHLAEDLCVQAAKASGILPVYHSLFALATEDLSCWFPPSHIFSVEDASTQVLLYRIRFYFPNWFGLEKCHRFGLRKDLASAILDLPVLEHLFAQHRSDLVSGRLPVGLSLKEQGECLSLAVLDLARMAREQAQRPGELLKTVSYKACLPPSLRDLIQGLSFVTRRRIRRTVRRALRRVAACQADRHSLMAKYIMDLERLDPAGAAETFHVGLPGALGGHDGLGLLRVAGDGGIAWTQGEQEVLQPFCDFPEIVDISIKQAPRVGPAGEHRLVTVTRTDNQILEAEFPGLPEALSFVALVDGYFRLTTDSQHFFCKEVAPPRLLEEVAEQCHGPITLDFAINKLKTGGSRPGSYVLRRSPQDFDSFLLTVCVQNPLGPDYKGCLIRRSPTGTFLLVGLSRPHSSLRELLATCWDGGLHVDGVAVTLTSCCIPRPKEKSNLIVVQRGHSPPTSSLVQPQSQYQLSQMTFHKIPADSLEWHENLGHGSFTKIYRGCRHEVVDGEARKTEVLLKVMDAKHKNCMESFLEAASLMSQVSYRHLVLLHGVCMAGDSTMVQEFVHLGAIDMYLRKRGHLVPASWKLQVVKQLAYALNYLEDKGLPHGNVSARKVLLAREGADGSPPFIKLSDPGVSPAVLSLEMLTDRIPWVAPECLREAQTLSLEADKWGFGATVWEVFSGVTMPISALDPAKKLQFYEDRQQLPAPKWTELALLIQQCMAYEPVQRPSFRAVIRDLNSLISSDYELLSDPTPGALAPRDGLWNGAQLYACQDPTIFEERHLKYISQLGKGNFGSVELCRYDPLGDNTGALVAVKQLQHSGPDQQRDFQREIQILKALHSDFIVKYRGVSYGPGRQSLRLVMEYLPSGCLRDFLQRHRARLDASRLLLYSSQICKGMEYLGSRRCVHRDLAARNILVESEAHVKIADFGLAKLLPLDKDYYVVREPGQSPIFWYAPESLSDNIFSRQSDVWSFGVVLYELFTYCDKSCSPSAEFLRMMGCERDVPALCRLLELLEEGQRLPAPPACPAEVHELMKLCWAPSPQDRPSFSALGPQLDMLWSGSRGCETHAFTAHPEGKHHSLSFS
In short: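 ADP-Glo luminescent kinase assay with commercial JAK3 kinase enzyme system, in 1× kinase buffer, compounds at 0.1–1000 nM. The kinase reaction ran for 60 min at room temperature, followed by ADP-Glo reagent for 40 min to stop the reaction and deplete ATP, then detection reagent for 30 min. Luminescence was read and curves were fitted to give IC50.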

Raji [3] = test: Antiproliferative activity against human Raji cells after 72 hrs by CCK8 assay; assay type: functional, cell-based
[4] = target: Epidermal growth factor receptor (Homo sapiens, UniProt P00533, T790M); test: Inhibition of recombinant human N-terminal GST-tagged EGFR T790M mutant (695-end residues) expressed in baculovirus infected Sf9 cells using poly (4:1 Glu, Tyr) peptide as substrate after 60 mins by ADP-Glo assay
Chain of Epidermal growth factor receptor (P00533 25-1210 T790M limits assumed): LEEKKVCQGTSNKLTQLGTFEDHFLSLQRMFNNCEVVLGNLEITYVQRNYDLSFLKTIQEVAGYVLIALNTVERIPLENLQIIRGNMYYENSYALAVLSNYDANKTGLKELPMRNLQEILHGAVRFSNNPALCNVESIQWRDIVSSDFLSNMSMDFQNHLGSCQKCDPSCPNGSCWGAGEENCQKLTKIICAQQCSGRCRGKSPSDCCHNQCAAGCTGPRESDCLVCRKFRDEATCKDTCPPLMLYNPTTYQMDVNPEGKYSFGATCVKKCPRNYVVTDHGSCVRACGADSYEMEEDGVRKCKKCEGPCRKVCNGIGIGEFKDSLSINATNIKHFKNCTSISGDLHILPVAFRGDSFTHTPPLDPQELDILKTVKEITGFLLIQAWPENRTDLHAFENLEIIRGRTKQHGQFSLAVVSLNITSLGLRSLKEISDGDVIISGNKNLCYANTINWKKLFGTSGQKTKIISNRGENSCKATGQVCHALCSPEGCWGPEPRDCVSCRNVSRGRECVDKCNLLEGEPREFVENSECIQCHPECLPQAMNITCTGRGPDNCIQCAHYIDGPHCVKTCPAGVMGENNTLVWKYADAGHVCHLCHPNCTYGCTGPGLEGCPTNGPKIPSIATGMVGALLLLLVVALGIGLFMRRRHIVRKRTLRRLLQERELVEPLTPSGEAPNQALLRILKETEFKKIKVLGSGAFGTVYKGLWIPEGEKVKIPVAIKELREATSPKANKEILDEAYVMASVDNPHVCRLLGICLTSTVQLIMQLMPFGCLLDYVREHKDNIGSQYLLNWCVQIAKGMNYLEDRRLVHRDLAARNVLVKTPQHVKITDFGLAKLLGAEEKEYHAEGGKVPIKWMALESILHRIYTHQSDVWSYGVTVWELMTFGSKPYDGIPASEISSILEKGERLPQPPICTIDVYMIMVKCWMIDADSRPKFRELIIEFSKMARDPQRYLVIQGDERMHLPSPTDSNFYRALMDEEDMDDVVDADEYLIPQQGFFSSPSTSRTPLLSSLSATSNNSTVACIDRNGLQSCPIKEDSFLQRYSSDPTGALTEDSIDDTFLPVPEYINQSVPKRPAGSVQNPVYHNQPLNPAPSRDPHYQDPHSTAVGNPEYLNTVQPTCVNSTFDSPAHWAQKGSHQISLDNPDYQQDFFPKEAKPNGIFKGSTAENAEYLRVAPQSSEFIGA
In short: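 ADP-Glo luminescent kinase assay in 1× kinase buffer with compounds at 0.1 to 1000 nM. The kinase reaction ran 60 min at room temperature, then ADP-Glo reagent stopped it and depleted ATP (40 min, RT). Detection reagent converted ADP to ATP for luciferase read-out (30 min, RT). IC50 came from curve fitting.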

[5] = target: T2, Tyrosine-protein kinase BTK (Homo sapiens, UniProt Q06187); test: Inhibition of full length recombinant human N-terminal His-tagged BTK expressed in baculovirus infected Sf9 cells using poly (4:1 Glu, Tyr) peptide as substrate after 60 mins by ADP-Glo assay
T2 sequence (Q06187 whole entry): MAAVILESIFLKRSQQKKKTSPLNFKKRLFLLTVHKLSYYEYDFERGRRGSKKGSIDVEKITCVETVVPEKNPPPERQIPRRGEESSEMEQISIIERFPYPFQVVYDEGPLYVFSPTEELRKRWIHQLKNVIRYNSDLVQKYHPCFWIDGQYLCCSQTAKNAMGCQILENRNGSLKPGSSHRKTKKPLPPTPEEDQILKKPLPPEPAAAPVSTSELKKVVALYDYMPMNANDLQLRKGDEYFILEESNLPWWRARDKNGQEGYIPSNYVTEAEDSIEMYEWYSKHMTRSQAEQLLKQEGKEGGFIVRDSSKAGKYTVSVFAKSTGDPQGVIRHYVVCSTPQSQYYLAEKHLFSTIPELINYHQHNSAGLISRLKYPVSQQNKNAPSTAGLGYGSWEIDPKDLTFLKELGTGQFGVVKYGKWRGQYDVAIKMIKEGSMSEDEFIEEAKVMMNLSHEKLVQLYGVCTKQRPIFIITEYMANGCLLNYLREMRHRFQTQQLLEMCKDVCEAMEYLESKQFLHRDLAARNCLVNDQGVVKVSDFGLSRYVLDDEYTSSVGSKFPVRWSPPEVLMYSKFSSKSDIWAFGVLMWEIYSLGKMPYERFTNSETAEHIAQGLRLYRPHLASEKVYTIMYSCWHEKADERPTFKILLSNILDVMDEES

NAMALVA [6] = test: Induction of apoptosis in human NAMALWA cells assessed as late apoptotic cells at 5 uM after 48 hrs by Annexin V-FITC/propidium iodide staining based flow cytometry (reference value: 0%); assay type: functional
NAMALVA [7] = test: Induction of apoptosis in human NAMALWA cells assessed as early apoptotic cells at 5 uM after 48 hrs by Annexin V-FITC/propidium iodide staining based flow cytometry (reference value: 0%); assay type: functional
NAMALVA [8] = test: Induction of apoptosis in human NAMALWA cells assessed as morphological changes at 5 uM by acridine orange/ethidium bromide staining based phase contrast microscopic assay; assay type: functional, cell-based
NAMALVA [9] = test: Induction of apoptosis in human NAMALWA cells assessed as necrotic cells at 5 uM after 48 hrs by Annexin V-FITC/propidium iodide staining based flow cytometry (reference value: 4.05%); assay type: functional
NAMALVA [10] = test: Induction of apoptosis in human NAMALWA cells assessed as necrotic cells at 1 uM after 48 hrs by Annexin V-FITC/propidium iodide staining based flow cytometry (reference value: 4.05%); assay type: functional
NAMALVA [11] = test: Induction of apoptosis in human NAMALWA cells assessed as necrotic cells at 2 uM after 48 hrs by Annexin V-FITC/propidium iodide staining based flow cytometry (reference value: 4.05%); assay type: functional
[12] = target: T2, Tyrosine-protein kinase BTK; test: Inhibition of BTK phosphorylation in human NAMALWA cells after 48 hrs by Western blot method; assay type: cell-based
In short: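 NAMALWA cells were treated at 1, 5 and 10 µM for 48 h and lysed; lysates were cleared at 14,000 g for 15 min at 4 °C. 50 µg protein was resolved on 8–12% SDS-PAGE and transferred to PVDF. The membrane was blocked in 5% skim milk for 2 h at room temperature, then probed overnight at 4 °C for BTK and p-BTK. Detection was by ECL.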

NAMALVA [13] = test: Potency index, ratio of ibrutinib IC50 to compound IC50 for antiproliferative activity against human NAMALWA cells; assay type: functional
PBMC = test: Cytotoxicity against human PBMC assessed as morphological changes at 5 to 20 uM after 24 hrs by acridine orange/ethidium bromide staining based phase contrast microscopic method; assay type: cell-based
In short: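 PBMC were isolated from a healthy adult 's venous blood (ACD anticoagulant) by Lymphoprep density separation, washed in PBS and seeded at 200,000–250,000 cells/well. Treated in RPMI-1640 with 10% FBS at 37 °C, 5% CO2, for 24 h, with five replicates per concentration. Morphology was checked by phase-contrast microscopy and AO/EB staining; live cells were counted manually in a counting chamber.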

NAMALVA [14] = test: Induction of apoptosis in human NAMALWA cells assessed as early apoptotic cells at 1 uM after 48 hrs by Annexin V-FITC/propidium iodide staining based flow cytometry (reference value: 0%); assay type: functional
NAMALVA [15] = test: Induction of apoptosis in human NAMALWA cells assessed as late apoptotic cells at 2 uM after 48 hrs by Annexin V-FITC/propidium iodide staining based flow cytometry (reference value: 0%); assay type: functional
NAMALVA [16] = test: Induction of apoptosis in human NAMALWA cells assessed as late apoptotic cells at 1 uM after 48 hrs by Annexin V-FITC/propidium iodide staining based flow cytometry (reference value: 0%); assay type: functional
Raji [17] = test: Potency index, ratio of ibrutinib IC50 to compound IC50 for antiproliferative activity against human Raji cells; assay type: functional
NAMALVA [18] = test: Induction of apoptosis in human NAMALWA cells assessed as early apoptotic cells at 2 uM after 48 hrs by Annexin V-FITC/propidium iodide staining based flow cytometry (reference value: 0%); assay type: functional

Row | SMILES | IC50 (NAMALVA [1]) [µM] | IC50 (Ramos) [µM] | IC50 [2] [µM] | IC50 (Raji [3]) [µM] | IC50 [4] [µM] | IC50 [5] [µM] | Activity (NAMALVA [6]) [%] | Activity (NAMALVA [7]) [%] | Activity (NAMALVA [8]) | Activity (NAMALVA [9]) [%] | Activity (NAMALVA [10]) [%] | Activity (NAMALVA [11]) [%] | inhibition [12] | Ratio IC50 (NAMALVA [13]) | Activity (PBMC) | Activity (NAMALVA [14]) [%] | Activity (NAMALVA [15]) [%] | Activity (NAMALVA [16]) [%] | Ratio IC50 (Raji [17]) | Activity (NAMALVA [18]) [%]
1 | C=CC(=O)Nc1cccc(Nc2nc(Nc3ccc(OCC(=O)NCC(=O)OC)cc3)ncc2Cl)c1 | 16.9 | 20.9 | 0.496 | 18 | > 0.1 | 0.0065 |  |  |  |  |  |  |  |  |  |  |  |  |  | 
2 | C=CC(=O)N1CCC[C@@H](n2nc(-c3ccc(Oc4ccccc4)cc3)c3c(N)ncnc32)C1 [IBRUTINIB] | 19.6 |  |  |  |  |  | 5.75 | 4.06 | Active | 0.73 |  |  |  |  |  |  |  |  |  | 
3 | C=CC(=O)Nc1cccc(Nc2nc(Nc3ccc(OCC(=O)N4CCCC4C(=O)OC)cc3)ncc2Cl)c1 (stereo not drawn) | 4.8 | 19.7 | 0.196 | 6.7 | > 0.1 | 0.0087 | 13.33 | 8.75 | Active | 1.67 | 0.92 | 0.82 | Dose-dependent effect | 4 | Non-Toxic | 4.94 | 7.43 | 5.83 | 3 | 6.96
4 | C=CC(=O)Nc1cccc(Nc2nc(Nc3ccc(OCC(=O)NCC(=O)O)cc3)ncc2Cl)c1 | > 40 | > 40 | > 0.5 | > 40 | > 0.1 | 0.0112 |  |  |  |  |  |  |  |  |  |  |  |  |  | 
5 | C=CC(=O)Nc1cccc(Nc2nc(Nc3ccc(OCC(=O)NC(C)C(=O)OC)cc3)ncc2Cl)c1 (stereo not drawn) | 29.3 | 40.8 | > 0.5 | 25.2 | > 0.1 | 0.0087 |  |  |  |  |  |  |  |  |  |  |  |  |  | 
